Active and inactive are the calls of the source. The rule behind the calls is not given here.
How the values were obtained:
Type in all cases: functional, organism-based
[1] = test system: Mus musculus; assay: Antidiabetic activity in STZ-induced Kunming mouse model of diabetes assessed as increase in GK expression level in liver at 62.5 to 125 m/kg, po administered QD administered via gavage for 4 weeks by Western blot analysis
How it was run: (§1)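 Livers from diabetic mice after 28 days of daily gavage (31.25–125 mg/kg) were homogenized and spun at 14 000g, 4 °C. Proteins were run on 10% SDS-PAGE and transferred to PVDF, then blocked in 5% milk for 1 h. Primary antibodies (GK, PK, PFK, PCB, PEPCK, FBPase, G-6-Pase, p-IR Tyr999, p-IRS-1 Ser307) were applied for 1 h at 25 °C, followed by HRP anti-rabbit IgG and ECL detection. Mean ± SD, Duncan's test.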

[2] = test system: Mus musculus; assay: Antidiabetic activity in STZ-induced Kunming mouse model of diabetes assessed as increase in Oscillibacter level in feces at 31.25 to 125 mg/kg, po administered QD administered via gavage for 4 weeks by 16S rDNA based Illumina sequencing method
[3] = test system: Mus musculus; assay: Antidiabetic activity in STZ-induced Kunming mouse model of diabetes assessed as increase in hepatic glycogen level at 31.25 to 125 m/kg, po administered QD administered via gavage for 4 weeks
How it was run: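 Diabetic mice (high-fat diet plus STZ 35 mg/kg i.p.) were dosed by gavage once daily for 28 days at 31.25–125 mg/kg. After an overnight fast at endpoint, liver and plasma were collected. ALT, hepatic glycogen and pyruvic acid were measured with commercial kits.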

[4] = test system: Mus musculus; assay: Antidiabetic activity in STZ-induced Kunming mouse model of diabetes assessed as down regulation of PEPCK expression level in liver at 62.5 to 125 m/kg, po administered QD administered via gavage for 4 weeks by Western blot analysis; how it was run: as §1
[5] = test system: Mus musculus; assay: Antidiabetic activity in STZ-induced Kunming mouse model of diabetes assessed as increase in Lachnospiraceae level in feces at 31.25 to 125 mg/kg, po administered QD administered via gavage for 4 weeks by 16S rDNA based DNA sequencing analysis
[6] = test system: Mus musculus; assay: Antidiabetic activity in STZ-induced Kunming mouse model of diabetes assessed as down regulation of glucose-6-phosphatase expression level in liver at 62.5 to 125 m/kg, po administered QD administered via gavage for 4 weeks by Western blot analysis; how it was run: as §1
[7] = test system: Mus musculus; assay: Antidiabetic activity in po dosed STZ-induced Kunming mouse model of diabetes assessed as increase in Bacteroidetes level in feces administered QD administered via gavage for 4 weeks by 16S rDNA based Illumina sequencing method
[8] = test system: Mus musculus; assay: Antidiabetic activity in STZ-induced Kunming mouse model of diabetes assessed as down regulation of PCB expression level in liver at 62.5 to 125 m/kg, po administered QD administered via gavage for 4 weeks by Western blot analysis; how it was run: as §1
[9] = test system: Mus musculus; assay: Antidiabetic activity in STZ-induced Kunming mouse model of diabetes assessed as decrease in Klebsiella level in feces at 62.5 to 125 mg/kg, po administered QD administered via gavage for 4 weeks by 16S rDNA based DNA sequencing analysis
[10] = test system: Mus musculus; assay: Antidiabetic activity in STZ-induced Kunming mouse model of diabetes assessed as decrease in Rumino-coccaceae UCG-014 level in feces at 31.25 to 125 mg/kg, po administered QD administered via gavage for 4 weeks by 16S rDNA based Illumina sequencing method
[11] = test system: Mus musculus; assay: Antidiabetic activity in STZ-induced Kunming mouse model of diabetes assessed as decrease in Escherichia-Shigella level in feces at 31.25 to 125 mg/kg, po administered QD administered via gavage for 4 weeks by 16S rDNA based Illumina sequencing method
[12] = test system: Mus musculus; assay: Antidiabetic activity in STZ-induced Kunming mouse model of diabetes assessed as decrease in Anaer-ostipes level in feces at 31.25 to 125 mg/kg, po administered QD administered via gavage for 4 weeks by 16S rDNA based DNA sequencing analysis
[13] = test system: Mus musculus; assay: Antidiabetic activity in STZ-induced Kunming mouse model of diabetes assessed as increase in LPL mRNA level at 31.25 to 125 m/kg, po administered QD administered via gavage for 4 weeks by RT-PCR analysis
How it was run: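 Liver RNA was Trizol-extracted and reverse-transcribed. qPCR ran 95 °C 10 min, then 45 cycles of 95 °C 15 s, 55 °C 20 s and 72 °C 30 s. LPL was normalized to β-actin and quantified by 2−ΔΔCt. Samples came from STZ/high-fat-diet diabetic mice gavaged daily for 28 days at 31.25–125 mg/kg.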

[14] = test system: Mus musculus; assay: Antidiabetic activity in STZ-induced Kunming mouse model of diabetes assessed as increase in PK expression level in liver at 62.5 to 125 m/kg, po administered QD administered via gavage for 4 weeks by Western blot analysis; how it was run: as §1
[15] = test system: Mus musculus; assay: Antidiabetic activity in STZ-induced Kunming mouse model of diabetes assessed as increase in Lackno-spiraceae NK4A136 level in feces at 31.25 to 125 mg/kg, po administered QD administered via gavage for 4 weeks by 16S rDNA based Illumina sequencing method
[16] = test system: Mus musculus; assay: Antidiabetic activity in po dosed STZ-induced Kunming mouse model of diabetes assessed as decrease in IRS-1 (Ser 307 residues) expression in liver administered QD administered via gavage for 4 weeks by Western blot analysis; how it was run: as §1
[17] = test system: Mus musculus; assay: Antidiabetic activity in STZ-induced Kunming mouse model of diabetes assessed as decrease in Prevo-tellaceae Ga6A1 level in feces at 31.25 to 125 mg/kg, po administered QD administered via gavage for 4 weeks by 16S rDNA based DNA sequencing analysis
[18] = test system: Mus musculus; assay: Antidiabetic activity in STZ-induced Kunming mouse model of diabetes assessed as decrease in TC level at 125 m/kg, po administered QD administered via gavage for 4 weeks
How it was run: (§2)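 STZ/high-fat-diet diabetic Kunming mice (n=10/group) were gavaged daily for 28 days at 31.25–125 mg/kg. After an overnight fast, orbital-sinus blood was taken and plasma was spun at 1000g, 4 °C. TC, TG and HDL-C were measured by kit. LDL-C was calculated by Friedewald: TC − (HDL-C + TG/2.2), with TG below 4.5 mmol/L. Data are mean ± SD, Duncan's test.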

[19] = test system: Mus musculus; assay: Antidiabetic activity in STZ-induced Kunming mouse model of diabetes assessed as increase in HDL-C level at 31.25 to 125 m/kg, po administered QD administered via gavage for 4 weeks; how it was run: as §2
[20] = test system: Mus musculus; assay: Antidiabetic activity in STZ-induced Kunming mouse model of diabetes assessed as increase in glucose tolerance 31.25 to 125 mg/kg, po administered QD administered via gavage for 4 weeks and measured on day 26 followed by glucose challenge after 30 mins during compound dosing by OGTT
How it was run: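 On treatment day 26, after a 12 h fast, diabetic mice received oral glucose at 2.0 g/kg. Tail-tip blood glucose was read at 0, 30, 60, 90 and 120 min. Daily gavage dosing was 31.25–125 mg/kg, n=10 per group.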

With `OC[C@H]1NC[C@H](O)[C@@H](O)[C@@H]1O` the Activity [1] was “Active”, the Activity [2] was “Active” and the Activity [3] was “Active”. For the same compound, the Activity [4] was “Active”, the Activity [5] was “Active” and the Activity [6] was “Active”. The Activity [7] was “Dose-dependent effect”, the Activity [8] was “Active” and the Activity [9] was “Active”. The Activity [10] was “Active”, the Activity [11] was “inactive” and the Activity [12] was “Active”. For the same compound, the Activity [13] was “Active”, the Activity [14] was “Active” and the Activity [15] was “Active”. The Activity [16] was “Dose-dependent effect”, the Activity [17] was “Active” and the Activity [18] was “Active”. For the same compound, the Activity [19] was “Active” and the Activity [20] was “Active”.
